Our source for the IC50 and inhibition values is ChEMBL document CHEMBL2390866, “Novel pyrimidoazepine analogs as serotonin 5-HT(2A) and 5-HT(2C) receptor ligands for the treatment of obesity” (Eur J Med Chem, 2013).

Where only a bound is given, the exact number is not on record here.

Experiment [1] has as its target T1, 5-hydroxytryptamine receptor 2C (Homo sapiens, UniProt P28335).
T1 sequence (P28335 whole entry): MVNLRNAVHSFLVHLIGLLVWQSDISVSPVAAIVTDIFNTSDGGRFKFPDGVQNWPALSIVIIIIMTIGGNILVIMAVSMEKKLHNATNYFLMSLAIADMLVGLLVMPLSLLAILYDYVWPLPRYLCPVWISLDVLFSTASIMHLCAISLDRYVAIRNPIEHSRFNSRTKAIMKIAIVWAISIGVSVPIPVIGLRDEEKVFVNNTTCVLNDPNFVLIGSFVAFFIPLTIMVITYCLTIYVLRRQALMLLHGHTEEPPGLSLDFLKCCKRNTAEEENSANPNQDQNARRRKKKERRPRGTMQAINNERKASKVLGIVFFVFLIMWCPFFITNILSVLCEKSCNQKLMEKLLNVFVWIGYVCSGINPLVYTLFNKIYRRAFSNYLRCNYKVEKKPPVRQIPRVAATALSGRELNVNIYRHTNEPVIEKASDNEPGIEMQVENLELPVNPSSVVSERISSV
In words: Displacement of [3H]-mesulergine from human recombinant 5HT-2C receptor expressed in CHOK1 cell membranes after 30 mins. Also on record: species or system CHO-K1. Put shortly: (§1)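 Frozen CHO-K1 membranes expressing recombinant human 5-HT2C incubated with 1 nM [3H]mesulergine in 50 mM Tris-HCl pH 7.4 containing 0.1% ascorbic acid and pargyline. Mianserin defined nonspecific binding.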
In general terms: In a radioligand displacement assay an active substance lowers the binding of a labelled ligand.

For experiment [2], the target named is T2, 5-hydroxytryptamine receptor 2A (Homo sapiens, UniProt P28223). The experiment is described as follows: Displacement of [3H]-ketanserin from human recombinant 5HT-2A receptor expressed in CHOK1 cell membranes at 10 uM after 60 mins relative to control. The following applies: CHO-K1. Put shortly:
(§2)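 Buffer was 50 mM Tris-HCl pH 7.4 with 5 mM CaCl2 and 0.1% ascorbic acid. Test compound added at a range of concentrations.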

In experiment [3] the target is T3, 5-hydroxytryptamine receptor 2C (Homo sapiens) (UniProt P28335).
T3 sequence (whole entry): T1 sequence (P28335 whole entry)
In words: Displacement of [3H]-mesulergine from human recombinant 5HT-2C receptor expressed in CHOK1 cell membranes at 10 uM after 30 mins relative to control. The note with it: CHO-K1. Put shortly:
as §1

The target in experiment [4] is T2, 5-hydroxytryptamine receptor 2A. The experiment is described as follows: Displacement of [3H]-ketanserin from human recombinant 5HT-2A receptor expressed in CHOK1 cell membranes after 60 mins. More on the design: species or system CHO-K1. In outline: as §2
Experiment [5] has the same target. The experiment is described as follows: Antagonist activity at serotonin-activated human recombinant 5HT-2A receptor expressed in HEK293 cells assessed as decrease in intracellular calcium level after 5 mins measured for 1 min by fluorescence assay. It is filed as functional, cell-based. The following applies: read-out: EC50 (the source's name). Put shortly:
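Cells were washed with HBSS/20 mM HEPES, then loaded 50 min with Fluo-4 NW dye in HBSS with 2.5 mM probenecid. Compound was added for 5 min at 37 °C, then serotonin; fluorescence followed 1 min. Run in duplicate or quadruplicate, repeated several times; IC50 by nonlinear regression.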

T2 sequence (P28223 whole entry): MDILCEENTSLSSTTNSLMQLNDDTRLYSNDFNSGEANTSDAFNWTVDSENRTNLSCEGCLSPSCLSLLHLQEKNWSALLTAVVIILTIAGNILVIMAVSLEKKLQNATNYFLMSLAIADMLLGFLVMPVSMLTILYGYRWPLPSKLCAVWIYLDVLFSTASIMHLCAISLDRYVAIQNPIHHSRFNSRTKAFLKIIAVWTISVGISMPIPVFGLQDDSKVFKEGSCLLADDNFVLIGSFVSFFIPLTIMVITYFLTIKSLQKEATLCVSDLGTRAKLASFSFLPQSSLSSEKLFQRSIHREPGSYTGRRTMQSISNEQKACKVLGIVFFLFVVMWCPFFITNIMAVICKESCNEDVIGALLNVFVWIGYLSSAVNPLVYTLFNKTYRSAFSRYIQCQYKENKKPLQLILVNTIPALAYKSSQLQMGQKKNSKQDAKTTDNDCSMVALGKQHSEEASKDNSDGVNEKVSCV

In general, inhibition refers to the relative decrease from the control value, in per cent. `COCCNc1nc(Nc2ccc(F)cc2)c2cn[nH]c2n1`: the IC50 in experiment [1] and in experiment [4] was over 10000 nM throughout. Further, the inhibition in experiment [2] came to 25%; in experiment [3], 18%.
As to `CNc1nc(Nc2ccc(F)cc2)c2cn[nH]c2n1`, the results for the IC50 in experiment [1] and in experiment [4] were 7790 nM and over 10000 nM, respectively. Further, the results for the inhibition in experiment [2] and in experiment [3] were 49% and 51%, respectively.
For `Fc1ccc(Nc2nc(NCc3ccccc3)nc3[nH]ncc23)cc1`, in that order: 2590 nM, 1270 nM, 85% and 82%.
On to `C=CCNc1nc(Nc2ccc(F)cc2)c2cn[nH]c2n1`, for which the figures for the IC50 in experiment [1] and in experiment [4] were over 10000 nM and 6580 nM, respectively. The inhibition was 60% in experiment [2] and 41% in experiment [3].
Consider `Fc1ccc(Nc2nc(N3CCN(c4ccccc4)CC3)nc3[nH]ncc23)cc1`, for which the IC50 in experiment [1] came to 416 nM; in experiment [4] it was 27.2 nM. The results for the inhibition in experiment [2] and in experiment [3] were 100% and 88%, respectively.
As for `COCCCNc1nc(Nc2ccc(F)cc2)c2cn[nH]c2n1`, the IC50 was over 10000 nM in experiment [1] and 5280 nM in experiment [4]. The inhibition in experiment [2] amounted to 67%; in experiment [3] it was 28%.
On to `CN1CCN(c2nc(Nc3ccc(F)cc3)c3cn[nH]c3n2)CC1`, for which the figures for the IC50 in experiment [1] and in experiment [4] were 85.8 nM and 24.2 nM, respectively. The inhibition in experiment [2] and in experiment [3] was 100% in each case.
For `COc1cccc(Nc2nc(N3CCN(C)CC3)nc3[nH]ncc23)c1`, the IC50 in experiment [1] came to 7.8 nM; in experiment [4], 9.1 nM. The inhibition in experiment [2] and in experiment [3] was 100% each time.
As for `CC1CCN(c2nc(Nc3ccc(F)cc3)c3cn[nH]c3n2)CC1`, the IC50 in experiment [1] was 1500 nM; in experiment [4] it was 3670 nM. Besides, the values for the inhibition in experiment [2] and in experiment [3] were 83% and 86%, respectively.
Consider `Fc1ccc(Nc2nc(N3CCN(Cc4ccccc4)CC3)nc3[nH]ncc23)cc1`, for which the IC50 turned out to be 836 nM in experiment [1] and 52.2 nM in experiment [4]. Besides, the results for the inhibition in experiment [2] and in experiment [3] were 100% and 96%, respectively.
The corresponding values for `CCN(CC)c1nc(Nc2ccc(C)c(C)c2)c2cn[nH]c2n1` are 8490 nM, 2750 nM, 85% and 52%.
As to `COc1nc(N2CCN(C)CC2)nc2c1CCNCC2`, the IC50 in experiment [1] and in experiment [4] was over 10000 nM each time.
For the compound `CN1CCc2nc(N3CCN(C)CC3)nc(Nc3ccc(F)cc3)c2CC1`, the IC50 amounted to 779 nM in experiment [1] and 684 nM in experiment [4].
Take `CCCNc1nc(Nc2ccccc2)c2cn[nH]c2n1`: the IC50 in experiment [1] and in experiment [4] was over 10000 nM each time. Further, the inhibition was determined as 30% in experiment [2] and 29% in experiment [3].
Consider `CCN(CC)c1nc(Nc2ccc(F)cc2)c2cn[nH]c2n1`, for which the IC50 in experiment [1] came out at 3310 nM; in experiment [4] it was 4530 nM. In addition, the inhibition is 84% in experiment [2] and 76% in experiment [3].
In the case of `COc1ccccc1N1CCN(c2nc(Nc3ccc(F)cc3)c3cn[nH]c3n2)CC1`, the IC50 in experiment [1] turned out to be 1730 nM; in experiment [4], 1380 nM. Further, the inhibition is 93% in experiment [2] and 78% in experiment [3].
For `Fc1ccc(Nc2nc(N3CCCCC3)nc3[nH]ncc23)cc1`, in that order: 1300 nM, 2200 nM, 86% and 89%.
The corresponding values for `CN1CCN(c2nc(Nc3ccc(Cl)cc3)c3cn[nH]c3n2)CC1` are 29.4 nM, 28.8 nM, 100% and 100%.
In the case of `COc1cccc(Nc2nc(N3CCN(c4ccc(F)cc4)CC3)nc3[nH]ncc23)c1`, the IC50 in experiment [1] came to 1080 nM; in experiment [4] it was 350 nM. Further, the results for the inhibition in experiment [2] and in experiment [3] were 100% and 85%, respectively.
For the compound `CCNc1nc(Nc2ccc(F)cc2)c2cn[nH]c2n1`, the IC50 in experiment [1] and in experiment [4] was over 10000 nM throughout. Also, the inhibition in experiment [2] was 39%; in experiment [3], 23%.
Turning to `Fc1ccc(Nc2nc(NC3CCCC3)nc3[nH]ncc23)cc1`, the results for the IC50 in experiment [1] and in experiment [4] were over 10000 nM and 4500 nM, respectively. The inhibition in experiment [2] was found to be 72%; in experiment [3], 35%.
`CN1CCN(c2ncc3c(n2)CCNCC3)CC1`: the IC50 in experiment [1] and in experiment [4] was over 10000 nM each time.
Turning to `CN1CCN(c2nc(Nc3ccccc3)c3cn[nH]c3n2)CC1`, the IC50 in experiment [1] worked out at 86.9 nM; in experiment [4], 25.1 nM. For the same compound, the inhibition in experiment [2] and in experiment [3] was 100% in each case.
In the case of `COc1ccc(Nc2nc(Cc3ccccc3)nc3c2CCNCC3)cc1`, the IC50 in experiment [1] came out at 269 nM; in experiment [4] it was 57.4 nM.
Consider `OCCCNc1nc(Nc2ccc(F)cc2)c2cn[nH]c2n1`, for which the IC50 in experiment [1] and in experiment [4] was over 10000 nM throughout. In addition, the inhibition is 26% in experiment [2] and 5% in experiment [3].
Take `CN(C)c1nc(Nc2ccc(F)cc2)c2cn[nH]c2n1`: the IC50 in experiment [1] was determined as 4030 nM; in experiment [4], 4880 nM. Moreover, the inhibition in experiment [2] was 79%; in experiment [3] it was 66%.
With `CN1CCN(c2nc3c(c(OCc4ccco4)n2)CCNCC3)CC1`, the IC50 in experiment [1] came out at 1260 nM; in experiment [4], 2630 nM.
Regarding `Fc1ccc(Nc2nc(N3CCOCC3)nc3[nH]ncc23)cc1`, the IC50 in experiment [1] turned out to be 2070 nM; in experiment [4], 2620 nM. Moreover, the figures for the inhibition in experiment [2] and in experiment [3] were 83% and 81%, respectively.
With `Fc1ccc(Nc2nc(NC3CCCCC3)nc3[nH]ncc23)cc1`, the IC50 in experiment [1] was 5710 nM; in experiment [4], 3670 nM. Further, the inhibition in experiment [2] was found to be 73%; in experiment [3], 62%.
As for `Cc1ccc(CNc2nc(Nc3ccc(F)cc3)c3cn[nH]c3n2)cc1`, the IC50 in experiment [1] was 5830 nM; in experiment [4], 947 nM. Also, the inhibition in experiment [2] is 93%; in experiment [3] it was 66%.
Consider `CCNc1nc(Nc2ccccc2)c2cn[nH]c2n1`, for which the IC50 in experiment [1] and in experiment [4] was over 10000 nM each time. In addition, the inhibition in experiment [2] was 6%; in experiment [3], 15%.
Turning to `CC1CC(C)CN(c2nc(Nc3ccc(F)cc3)c3cn[nH]c3n2)C1` (centres undefined), the IC50 in experiment [1] turned out to be 3820 nM; in experiment [4] it was 5870 nM. Moreover, the inhibition in experiment [2] stood at 75%; in experiment [3], 67%.
As for `Fc1ccc(Nc2nc(NCCN3CCOCC3)nc3[nH]ncc23)cc1`, the figures for the IC50 in experiment [1] and in experiment [4] were over 10000 nM and 9740 nM, respectively. For the same compound, the inhibition was found to be 51% in experiment [2] and 35% in experiment [3].
As to `CCN(CC)c1nc(Nc2cccc(OC)c2)c2cn[nH]c2n1`, the results for the IC50 in experiment [1] and in experiment [4] were 5420 nM and 2080 nM, respectively. For the same compound, the inhibition in experiment [2] was 87%; in experiment [3] it was 61%.
With `CCN(CC)c1nc(Nc2ccccc2C)c2cn[nH]c2n1`, the results for the IC50 in experiment [1] and in experiment [4] were 242 nM and 4580 nM, respectively. Besides, the figures for the inhibition in experiment [2] and in experiment [3] were 66% and 88%, respectively.
Consider `OCCN1CCN(c2nc(Nc3ccc(F)cc3)c3cn[nH]c3n2)CC1`, for which the IC50 worked out at 494 nM in experiment [1] and 163 nM in experiment [4]. Moreover, the inhibition in experiment [2] was 100%; in experiment [3], 97%.
As to `COc1ccc(Nc2nc(N3CCN(c4ccc(F)cc4)CC3)nc3[nH]ncc23)cc1`, the values for the IC50 in experiment [1] and in experiment [4] were 1180 nM and 696 nM, respectively. For the same compound, the values for the inhibition in experiment [2] and in experiment [3] were 92% and 86%, respectively.
In the case of `Fc1ccc(Nc2nc(N3CCN(c4ccc(F)cc4)CC3)nc3[nH]ncc23)cc1`, the IC50 was 148 nM in experiment [1] and 17.9 nM in experiment [4]. For the same compound, the inhibition is 94% in experiment [2] and 96% in experiment [3].
Take `CCN(CC)c1nc(Nc2ccc(Cl)cc2)c2cn[nH]c2n1`: the figures for the IC50 in experiment [1] and in experiment [4] were 991 nM and 1890 nM, respectively. Moreover, the figures for the inhibition in experiment [2] and in experiment [3] were 86% and 80%, respectively.
Regarding `CNc1nc(N2CCN(C)CC2)nc2c1CCNCC2`, the IC50 is over 10000 nM in experiment [1], 1200 nM in experiment [5] and over 10000 nM in experiment [4].
